Results published in ChEMBL document CHEMBL4425127 (J Med Chem, 2016).
Calls of active or inactive are those of the source. The calls are words filed in the database; no cut-off is given here.

Tests used:
[1] = Inhibition of recombinant Influenza A virus (A/Anhui/1/2013(H7N9)) Neuraminidase N9 expressed in baculovirus infected insect cells using 4-MU-NANA as substrate preincubated for 30 mins followed by substrate addition by microplate reader analysis
Method in brief: (§1)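 Purified recombinant NA, with activity pre-set to roughly 10–50 nM in PBS, preincubated with serial 5-fold inhibitor dilutions in PBS (top 1 mM) at 37 °C for 30 min. MUNANA solution (167 μM, PBS) then added. Fluorescence read at ex 355/em 460 nm.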

[2] = tested on: MDCK; test: Cytotoxicity against MDCK cells assessed as reduction in cell viability after 72 hrs by MTT assay; format: cell-based, Canis lupus familiaris; details: dog
[3] = Inhibition of recombinant Influenza A virus (A/Moscow/10/99(H3N2)) Neuraminidase N2 expressed in baculovirus infected insect cells using 4-MU-NANA as substrate preincubated for 30 mins followed by substrate addition by microplate reader analysis; design: species or system Influenza A virus (A/Moscow/10/1999(H3N2)); method in brief: as §1
[4] = tested on: Influenza A virus; test: Antiviral activity against Influenza A virus (A/Anhui/1/2013(H7N9)) expressing A/Puerto Rico/8/34(H1N1) genes infected in MDCK cells assessed as reduction in viral replication after 72 hrs by hemagglutination test; format: functional, organism-based
[5] = tested on: Influenza A virus H3N2; test: Antiviral activity against Influenza A virus (A/Moscow/10/99(H3N2)) expressing A/Puerto Rico/8/34(H1N1) genes infected in MDCK cells assessed as reduction in viral replication after 72 hrs by hemagglutination test; format: functional, organism-based, A/Moscow/10/1999(H3N2)
[6] = tested on: Influenza A virus; test: Antiviral activity against Influenza A virus (A/Puerto Rico/8/34(H1N1)) infected in MDCK cells assessed as plaque reduction after 72 hrs by toluidine blue staining based method; format: functional, A/Puerto Rico/8/1934(H1N1)
[7] = tested on: Influenza A virus; test: (§2) Antiviral activity against Influenza A virus (A/Puerto Rico/8/34(H1N1)) infected in Balb/c mouse assessed as protection against lethal virus challenge by measuring body weight at 20 mg/kg administered intranasally as single dose at 2 hrs post infection measured up to 14 days post treatment relative to control; format: functional, A/Puerto Rico/8/1934(H1N1)
Method in brief: (§3)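 BALB/c mice (6 per group) inoculated intranasally under anaesthesia with 10^5 pfu in 40 μL PBS. Inhibitor given intranasally in 40 μL PBS, either daily for 7 days from day 1 or once at 2 h pi; PBS-treated infected and uninfected controls. Weight and survival followed for 14 days; death counted at 25% weight loss or moribund. Mantel–Cox test.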

[8] = tested on: Influenza A virus; test: Antiviral activity against Influenza A virus (A/Puerto Rico/8/34(H1N1)) infected in Balb/c mouse assessed as protection against lethal virus challenge by measuring body weight at 5 to 10 mg/kg qd administered intranasally for 7 days starting from 1 day post infection measured for 14 days; format: functional, organism-based; details: A/Puerto Rico/8/1934(H1N1); method in brief: as §3
[9] = tested on: Influenza A virus; test: Antiviral activity against Influenza A virus (A/Puerto Rico/8/34(H1N1)) assessed as decrease in lung lesions at 10 mg/kg qd administered intranasally for 7 days starting from 1 day post infection by hematoxylin and eosin staining based microscopic analysis; format: functional, organism-based; details: A/Puerto Rico/8/1934(H1N1)
[10] = Aqueous solubility of compound; format: physicochemical; details: buffer
[11] = tested on: Influenza A virus; test: Antiviral activity against Influenza A virus (A/Puerto Rico/8/34(H1N1)) infected in Balb/c mouse assessed as bronchial wall thickening in lungs at 5 mg/kg qd administered intranasally for 7 days starting from 1 day post infection by hematoxylin and eosin staining based microscopic analysis; format: functional, organism-based; details: A/Puerto Rico/8/1934(H1N1)
[12] = tested on: Influenza A virus; test: (§4) Antiviral activity against Influenza A virus (A/Puerto Rico/8/34(H1N1)) infected in Balb/c mouse assessed as respiratory epithelium desquamation at 20 mg/kg qd administered intranasally as single dose at 2 hrs post infection measured after 7 days post infection by hematoxylin and eosin staining based microscopic analysis; format: functional, organism-based; details: A/Puerto Rico/8/1934(H1N1)
[13] = tested on: Influenza A virus; test: as §4, with “bronchial wall thickening in lungs” for “respiratory epithelium desquamation”; format: functional, organism-based; details: A/Puerto Rico/8/1934(H1N1)
[14] = tested on: Influenza A virus; test: as §2, with “mouse survival” for “body weight”; format: functional, A/Puerto Rico/8/1934(H1N1); method in brief: as §3
[15] = tested on: Influenza A virus; test: as §4, with “immune cell infiltration in lungs” for “respiratory epithelium desquamation”; format: functional, organism-based; details: A/Puerto Rico/8/1934(H1N1)
[16] = Half life in Sprague-Dawley rat at 6 umol/kg, iv by HPLC analysis; format: ADME, organism-based; details: in vivo
Method in brief: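 Rats (n = 5) received a single tail-vein injection in physiological saline. Plasma levels measured by HPLC, using a reversed-phase C18 gradient with ammonium-containing aqueous/acetonitrile eluents over 5 min at 0.6 mL/min.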

[17] = tested on: Influenza A virus; test: Antiviral activity against Influenza A virus (A/Puerto Rico/8/34(H1N1)) infected in Balb/c mouse assessed as immune cell infiltration in lungs at 5 mg/kg qd administered intranasally for 7 days starting from 1 day post infection by hematoxylin and eosin staining based microscopic analysis; format: functional, organism-based; details: A/Puerto Rico/8/1934(H1N1)
[18] = tested on: Influenza A virus; test: Antiviral activity against Influenza A virus (A/Puerto Rico/8/34(H1N1)) assessed as decrease in lung lesions at 20 mg/kg qd administered intranasally as single dose at 2 hrs post infection measured after 7 days post infection by hematoxylin and eosin staining based microscopic analysis; format: functional, organism-based; details: A/Puerto Rico/8/1934(H1N1)
[19] = tested on: Influenza A virus; test: Antiviral activity against Influenza A virus (A/Puerto Rico/8/34(H1N1)) infected in Balb/c mouse assessed as respiratory epithelium desquamation at 5 mg/kg qd administered intranasally for 7 days starting from 1 day post infection by hematoxylin and eosin staining based microscopic analysis; format: functional, organism-based; details: A/Puerto Rico/8/1934(H1N1)
[20] = tested on: Influenza A virus H3N2; test: Induction of viral aggregation in Influenza A virus (A/Moscow/10/99(H3N2)) at 1 mM after 3 hrs by transmission electron microscopic analysis; format: functional, organism-based; details: A/Moscow/10/1999(H3N2)
Method in brief: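 Virus (10^7 pfu in 150 μL DMEM) incubated at 37 °C for 3 h with 10 μL of 1 mM inhibitor stock in PBS, or without; then processed for transmission electron microscopy.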

[21] = tested on: Influenza A virus; test: Antiviral activity against Influenza A virus (A/Puerto Rico/8/34(H1N1)) infected in Balb/c mouse assessed as protection against lethal virus challenge by measuring mouse survival at 5 to 10 mg/kg qd administered intranasally for 7 days starting from 1 day post infection measured for 14 days; format: functional, organism-based; details: A/Puerto Rico/8/1934(H1N1); method in brief: as §3
[22] = tested on: Influenza A virus; test: Antiviral activity against Influenza A virus (A/Puerto Rico/8/34(H1N1)) infected in Balb/c mouse assessed as protection against lethal virus challenge by measuring mouse survival at 20 mg/kg administered intranasally as single dose at 2 hrs post infection measured up to 9 days post treatment; format: functional, organism-based; details: A/Puerto Rico/8/1934(H1N1); method in brief: as §3
[23] = Binding affinity to recombinant Influenza A virus (A/Moscow/10/99(H3N2)) Neuraminidase N2 expressed in baculovirus infected insect cells measured up to 400 sec by surface plasmon resonance analysis; design: species or system Influenza A virus (A/Moscow/10/1999(H3N2))
Method in brief: (§5)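 NA covalently immobilised on CM5 chip by amine coupling. Analyte passed over at several concentrations in running buffer. BSA served as negative control protein. Constants from a steady-state affinity model; triplicate experiments.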

[24] = tested on: Influenza A virus; test: Antiviral activity against Influenza A virus (A/Puerto Rico/8/34(H1N1)) infected in Balb/c mouse assessed as protection against lethal virus challenge by measuring body weight at 20 mg/kg administered intranasally as single dose at 2 hrs post infection measured up to 9 days post treatment; format: functional, organism-based; details: A/Puerto Rico/8/1934(H1N1); method in brief: as §3
[25] = biological target: Neuraminidase (Influenza A virus (A/Memphis/1/1971(H3N2))) (UniProt P03471); test: Binding affinity to recombinant Influenza A virus (A/Moscow/10/99(H3N2)) Neuraminidase N2 expressed in baculovirus infected insect cells at 100 to 1000 nM measured up to 160 sec by surface plasmon resonance analysis; method in brief: as §5
Chain of Neuraminidase (Influenza A virus (A/Memphis/1/1971(H3N2))) (P03471 whole entry): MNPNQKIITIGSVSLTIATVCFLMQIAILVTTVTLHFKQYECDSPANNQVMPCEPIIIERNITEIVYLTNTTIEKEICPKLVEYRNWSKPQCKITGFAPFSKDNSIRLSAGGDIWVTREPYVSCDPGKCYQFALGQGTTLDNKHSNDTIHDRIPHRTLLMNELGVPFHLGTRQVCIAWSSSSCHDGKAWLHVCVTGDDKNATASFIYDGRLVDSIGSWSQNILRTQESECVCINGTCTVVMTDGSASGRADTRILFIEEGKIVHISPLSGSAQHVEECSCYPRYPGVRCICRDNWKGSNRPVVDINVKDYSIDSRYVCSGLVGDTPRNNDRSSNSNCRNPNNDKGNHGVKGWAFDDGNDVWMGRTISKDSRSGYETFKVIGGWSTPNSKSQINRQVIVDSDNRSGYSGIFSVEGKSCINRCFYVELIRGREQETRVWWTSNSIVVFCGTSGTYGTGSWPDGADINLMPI

[26] = Influenza A virus, A/Moscow/10/1999(H3N2), MDCK, 72 h, read-out: EC50

SMILES: CCC(CC)O[C@@H]1C=C(C(=O)O)C[C@H](N)[C@H]1NC(C)=O [OSELTAMIVIR CARBOXYLATE]
- IC50 [1]: 0.8 nM
- Activity [2]: Non-Toxic
- IC50 [3]: 0.4 nM
- EC50 [4]: 12.3 nM
- EC50 [5, 26]: 7.1 nM

SMILES: CC(=O)N[C@H]1[C@H]([C@H](OC(=O)NCCOCCOCCOCCOCCOCCOCCOCCOCCOCCOCCOCCOCc2cn(CC(Cn3cc(COCCOCCOCCOCCOCCOCCOCCOCCOCCOCCOCCOCCNC(=O)O[C@@H]([C@@H]4OC(C(=O)O)=C[C@H](NC(=N)N)[C@H]4NC(C)=O)[C@H](O)CO)nn3)(Cn3cc(COCCOCCOCCOCCOCCOCCOCCOCCOCCOCCOCCOCCNC(=O)O[C@@H]([C@@H]4OC(C(=O)O)=C[C@H](NC(=N)N)[C@H]4NC(C)=O)[C@H](O)CO)nn3)Cn3cc(COCCOCCOCCOCCOCCOCCOCCOCCOCCOCCOCCOCCNC(=O)O[C@@H]([C@@H]4OC(C(=O)O)=C[C@H](NC(=N)N)[C@H]4NC(C)=O)[C@H](O)CO)nn3)nn2)[C@H](O)CO)OC(C(=O)O)=C[C@@H]1NC(=N)N (stereo partly specified)
- IC50 [1]: 0.8 nM
- Activity [6]: <4 nM
- Activity [7]: 100%
- Activity [8]: Active
- Activity [9]: Active
- solubility [10]: Soluble
- Activity [11]: Active
- Activity [2]: Non-Toxic
- Activity [12]: Active
- Activity [13]: Active
- IC50 [3]: 2.8 nM
- Activity [14]: 100%
- Activity [15]: Active
- half-life [16]: 72 min
- Activity [17]: Active
- EC50 [4]: 1.2 nM
- Activity [18]: Active
- Activity [19]: Active
- Activity [20]: inactive
- Activity [21]: Active
- EC50 [5, 26]: 3.5 nM

SMILES: CC(=O)N[C@H]1[C@H]([C@H](O)[C@H](O)CO)OC(C(=O)O)=C[C@@H]1N=C(N)N [ZANAMIVIR]
- Activity [2]: Non-Toxic
- half-life [16]: 32 min

SMILES: CC(=O)N[C@H]1[C@H]([C@H](O)[C@H](O)CO)OC(C(=O)O)=C[C@@H]1NC(=N)N [ZANAMIVIR]
- IC50 [1]: 1.5 nM
- Activity [8]: Active
- Activity [9]: inactive
- Activity [11]: inactive
- Activity [22]: inactive
- Activity [12]: inactive
- Activity [13]: inactive
- Kd [23]: 1.1 nM
- IC50 [3]: 3 nM
- Activity [15]: inactive
- Activity [17]: inactive
- EC50 [4]: 6.1 nM
- Activity [18]: inactive
- Activity [24]: inactive
- Activity [19]: inactive
- Activity [21]: Active
- EC50 [5, 26]: 17.7 nM

SMILES: CC(=O)N[C@@H]1[C@H]([C@@H](OC(=O)NCCOCCOCCOCCOCCOCCOCc2cn(CC(Cn3cc(COCCOCCOCCOCCOCCOCCNC(=O)O[C@@H]([C@@H]4OC(C(=O)O)=C[C@H](NC(=N)N)[C@H]4NC(C)=O)[C@H](O)CO)nn3)(Cn3cc(COCCOCCOCCOCCOCCOCCNC(=O)O[C@@H]([C@@H]4OC(C(=O)O)=C[C@H](NC(=N)N)[C@H]4NC(C)=O)[C@H](O)CO)nn3)Cn3cc(COCCOCCOCCOCCOCCOCCNC(=O)O[C@@H]([C@@H]4OC(C(=O)O)=C[C@H](NC(=N)N)[C@H]4NC(C)=O)[C@H](O)CO)nn3)nn2)[C@H](O)CO)OC(C(=O)O)=C[C@@H]1NC(=N)N (stereo partly specified)
- IC50 [1]: 1 nM
- solubility [10]: Soluble
- Kd [23]: 1.5 nM
- IC50 [3]: 3.8 nM

SMILES: CC(=O)N[C@H]1[C@H]([C@H](OC(=O)NCCOCCOCCOCc2cn(CC(Cn3cc(COCCOCCOCCNC(=O)O[C@@H]([C@@H]4OC(C(=O)O)=C[C@H](NC(=N)N)[C@H]4NC(C)=O)[C@H](O)CO)nn3)(Cn3cc(COCCOCCOCCNC(=O)O[C@@H]([C@@H]4OC(C(=O)O)=C[C@H](NC(=N)N)[C@H]4NC(C)=O)[C@H](O)CO)nn3)Cn3cc(COCCOCCOCCNC(=O)O[C@@H]([C@@H]4OC(C(=O)O)=C[C@H](NC(=N)N)[C@H]4NC(C)=O)[C@H](O)CO)nn3)nn2)[C@H](O)CO)OC(C(=O)O)=C[C@@H]1NC(=N)N (stereo partly specified)
- IC50 [1]: 2.5 nM
- solubility [10]: Soluble
- Kd [23]: 2.2 nM
- IC50 [3]: 6.2 nM

SMILES: COCCOCCOCCOCCOCCOCCOCCOCCOCCOCc1cn(CC(Cn2cc(COCCOCCOCCOCCOCCOCCOCCOCCOCCOC)nn2)(Cn2cc(COCCOCCOCCOCCOCCOCCOCCOCCOCCOC)nn2)Cn2cc(COCCOCCOCCOCCOCCOCCOCCOCCOCCOC)nn2)nn1
- Activity [25]: inactive
- Activity [2]: Non-Toxic
- EC50 [5]: Not Active
